Each block holds one compound with its values, some of them ahead of it.
Key:
[1] = Metabolite identification in human liver microsomes; assay type: in vitro ADME; details: 60 min
[2] = molecular target: T1, human MRGPRX1 (Homo sapiens, UniProt Q96LB2); test: MRGPRX1 intrinsic agonist activity in the absence of BAM8–22; assay type: cell-based; details: at concentrations up to 100 μM in the absence of BAM8–22
Method in brief: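 Same stable human MRGPRX1 HEK293 FLIPR format: 25,000 cells/well for 2 days, then 2 μM Fluo-4 AM with 1% Trypan Red in HBSS for 50 min at 37°C and 10 min at room temperature. Serially diluted test compound added in HBSS alone, with HBSS as negative control and BAM8–22 as positive control. Max–min fluorescence recorded over 2 min.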

[3] = In vivo pharmacokinetics in mice after oral administration; details: for Kp: male, CD-1, mouse, po, 100 mg/kg, Tissue-to-plasma ratio (by AUC)
Method in brief: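 Male CD1 mice (25–30 g, n=3) dosed by oral gavage at 100 mg/kg in 5% dimethylacetamide/10% Cremophor EL/10% Tween80/25% PEG400/50% water. Killed at 0.25–6 h; cardiac blood taken to plasma, spinal cord and brain flash-frozen. Acetonitrile extraction with losartan internal standard, then LC/MS/MS. Calibration 0.01–10 nmol/mL in naïve matrix, 1/x-weighted linear regression.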

[4] = molecular target: T2, MRGPRX2 (Homo sapiens, UniProt Q96LB1); assay type: cell-based
T2 sequence (Q96LB1 1-330): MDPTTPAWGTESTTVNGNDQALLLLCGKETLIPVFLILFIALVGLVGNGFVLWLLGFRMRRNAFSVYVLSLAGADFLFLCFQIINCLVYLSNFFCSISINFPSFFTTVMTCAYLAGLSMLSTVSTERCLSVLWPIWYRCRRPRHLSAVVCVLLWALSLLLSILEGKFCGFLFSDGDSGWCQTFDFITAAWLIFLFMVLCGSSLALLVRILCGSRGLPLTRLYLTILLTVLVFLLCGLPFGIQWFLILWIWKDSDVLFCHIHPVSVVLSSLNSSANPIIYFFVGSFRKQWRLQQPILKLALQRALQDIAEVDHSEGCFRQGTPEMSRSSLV

[5] = test system: panel of 44 selected targets (Eurofins Cerep SafetyScreen 44); test: Off-target panel of 44 selected targets; details: at 10 μM
[6] = molecular target: hERG channel (Homo sapiens, UniProt Q12809); test: hERG channel in Eurofins Cerep SafetyScreen 44; details: at 10 μM
[7] = test system: humanized MRGPRX1 mice; assay type: in vivo; details: 100 mg/kg oral, 0–1 hour post-drug
[8] = test system: naïve MRGPRX1 mice; test: Open field test in naïve MRGPRX1 mice; assay type: in vivo; details: 100 mg/kg, po, compared to pre-drug
[9] = test system: naïve MRGPRX1 mice; test: Rotarod test in naïve MRGPRX1 mice; assay type: in vivo; details: 100 mg/kg, po, vs vehicle-treated group and pre-treatment values
[10] = test system: humanized MRGPRX1 mice; test: Sciatic nerve chronic constriction injury; assay type: in vivo; details: 100 mg/kg, po
Method in brief: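 Humanized MRGPRX1 mice of both sexes (2–3 months, 20–30 g) under 2% isoflurane; left sciatic nerve loosely ligated with three sutures proximal to the branching point. Test compound given at 100 mg/kg po, vehicle as control. Hargreaves heat paw withdrawal latency measured before and after dosing on days 12 and 26 post-CCI (n=4–5/group). Two-way mixed-model ANOVA with Bonferroni; mean + SD.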

[11] = molecular target: T1, human MRGPRX1; assay type: cell-based; details: MRGPRX1 PAM potency
Method in brief: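 Stable human MRGPRX1 HEK293 cells seeded at 25,000/well and grown 2 days. Loaded with 2 μM Fluo-4 AM plus 1% Trypan Red in HBSS for 50 min at 37°C, then 10 min at room temperature. Serial HBSS dilutions of test compound added with EC20 BAM8–22; FLIPR read for 2 min as max–min fluorescence. […] Mean ± SEM, ≥3 experiments in quadruplicate.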

[12] = test system: MRGPRX1; details: NIH MLPCN; cited from earlier work
[13] = test system: MRGPRX1; details: cited from earlier work
[14] = spinal cord, 100 mg/kg po (table)

T1 sequence (Q96LB2 whole entry): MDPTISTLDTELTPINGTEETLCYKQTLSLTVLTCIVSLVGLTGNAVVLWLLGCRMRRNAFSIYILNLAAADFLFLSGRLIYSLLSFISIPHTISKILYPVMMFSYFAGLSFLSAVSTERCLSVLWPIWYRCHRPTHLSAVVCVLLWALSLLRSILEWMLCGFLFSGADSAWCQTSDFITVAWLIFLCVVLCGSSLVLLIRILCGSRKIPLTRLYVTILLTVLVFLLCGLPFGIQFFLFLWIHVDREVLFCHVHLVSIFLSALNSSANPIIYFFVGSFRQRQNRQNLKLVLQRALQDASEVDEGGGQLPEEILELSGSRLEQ
Chain of hERG channel (Q12809 whole entry): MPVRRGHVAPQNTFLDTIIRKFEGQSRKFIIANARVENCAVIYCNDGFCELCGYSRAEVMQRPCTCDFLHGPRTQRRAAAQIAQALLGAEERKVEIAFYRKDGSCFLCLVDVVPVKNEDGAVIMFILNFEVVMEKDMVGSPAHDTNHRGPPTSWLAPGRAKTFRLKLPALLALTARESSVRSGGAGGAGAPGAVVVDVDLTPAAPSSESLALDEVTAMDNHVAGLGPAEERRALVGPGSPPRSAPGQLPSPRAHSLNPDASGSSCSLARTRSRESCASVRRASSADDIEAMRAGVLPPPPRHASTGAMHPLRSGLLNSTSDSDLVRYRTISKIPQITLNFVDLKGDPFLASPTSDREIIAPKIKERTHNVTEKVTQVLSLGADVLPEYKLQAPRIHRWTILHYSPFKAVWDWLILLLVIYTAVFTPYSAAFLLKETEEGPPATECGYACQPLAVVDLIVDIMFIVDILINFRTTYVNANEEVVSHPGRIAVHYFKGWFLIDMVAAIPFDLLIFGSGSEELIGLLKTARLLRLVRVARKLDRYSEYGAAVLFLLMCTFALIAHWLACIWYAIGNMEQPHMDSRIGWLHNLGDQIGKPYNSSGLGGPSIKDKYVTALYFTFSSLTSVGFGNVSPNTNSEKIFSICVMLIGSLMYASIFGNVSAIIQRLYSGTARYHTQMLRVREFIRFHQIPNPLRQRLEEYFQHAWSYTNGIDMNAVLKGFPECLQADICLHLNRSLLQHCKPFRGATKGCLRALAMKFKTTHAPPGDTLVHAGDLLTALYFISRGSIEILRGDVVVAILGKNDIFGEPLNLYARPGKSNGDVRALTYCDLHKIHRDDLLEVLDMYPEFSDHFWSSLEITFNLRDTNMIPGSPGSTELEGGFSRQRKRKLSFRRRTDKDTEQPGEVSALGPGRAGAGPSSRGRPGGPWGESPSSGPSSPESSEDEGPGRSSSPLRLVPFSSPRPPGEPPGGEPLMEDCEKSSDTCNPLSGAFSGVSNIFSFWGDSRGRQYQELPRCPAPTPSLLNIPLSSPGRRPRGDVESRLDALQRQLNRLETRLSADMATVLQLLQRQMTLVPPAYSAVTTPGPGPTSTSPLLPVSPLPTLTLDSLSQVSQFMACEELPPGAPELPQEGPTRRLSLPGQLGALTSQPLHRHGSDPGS

SMILES: Cc1sc2ncnc(Oc3ccccc3F)c2c1C [Compound 1f, 4-(2-Fluorophenoxy)-5,6-dimethylthieno[2,3-d]pyrimidine]
major metabolite identification [1]: insertion of an oxygen atom into the parent compound

SMILES: CC(C)(C)c1sc2ncnc(Oc3ccccc3OC(F)(F)F)c2c1-c1ccc(Cl)c(Cl)c1 [Compound 1t, 6-tert-butyl-5-(3,4-dichlorophenyl)-4-(2-(trifluoromethoxy)phenoxy)thieno[2,3-d]pyrimidine]
intrinsic agonist activity [2]: no intrinsic agonist activity
Cmax in the spinal cord relative to the EC50 value ([3]; 100 mg/kg po): more than 40 fold
Cmax ([3]; brain, 100 mg/kg po): 0.82 ± 0.05 nmol·h/g
Kp ([3]; brain/plasma, brain, 100 mg/kg po): 0.022
Kp ([3]; spinal cord/plasma, spinal cord, 100 mg/kg po): 0.127
AUC0-last [3, 14]: 13.79 ± 0.14 nmol·h/g
Cmax [3, 14]: 4.60 ± 0.60 nmol·h/g
selectivity for MRGPRX1 over MRGPRX2 [4]: at least 50 fold
MRGPRX2 PAM activity ([4]; at 5 μM, in presence of EC20 concentration of C48/80): no MRGPRX2 PAM activity
inhibition of 5 of the 44 targets [5]: 50−64%
inhibition of hERG channel [6]: more than 50%
itch side effects (spontaneous scratch bouts) [7]: lack of spontaneous scratch bouts
overt adverse effects ([7]; compared to vehicle): no overt adverse effects
exploratory performance in the open field test [8]: neither compound 1t (100 mg/kg, po) nor vehicle significantly impaired exploratory performance
performance on the rotarod test [9]: no difference in performance on the rotarod test
ipsilateral paw withdrawal latency (PWL) to radiant heat ([10]; 1 and 2 hours post-drug on day 12 post-injury): significantly increased ipsilateral PWLs from pre-drug level
ipsilateral paw withdrawal latency (PWL) to radiant heat ([10]; 2 hours post-drug on day 26 post-injury): significantly increased ipsilateral PWLs from pre-drug level
contralateral hind paw PWL ([10]; after drug treatment): no significant change of PWLs

fold loss in potency compared to 1b [11]: 4 fold
SMILES: Cc1sc2ncnc(Oc3ccccc3)c2c1C [Compound 1c, 5,6-Dimethyl-4-phenoxythieno[2,3-d]pyrimidine]

SMILES: Cc1ccccc1Oc1ncnc2sccc12 [Compound 1b, 4-(o-Tolyloxy)thieno[2,3-d]pyrimidine]
allosteric MRGPRX1 activator activity [12]: active allosteric MRGPRX1 activator

SMILES: CCOc1ccccc1NC(=O)c1ccccc1NS(=O)(=O)C1CC1 [ML382, 2-[(Cyclopropylsulfonyl)amino]-N-(2-ethoxyphenyl)benzamide]
pain hypersensitivity after injury ([13]; intrathecal injection): inhibit pain hypersensitivity after injury
itch side effects ([13]; systemic administration): did not elicit itch side effects
